Assay results from ChEMBL document CHEMBL1126036, “Quinolone antibacterial agents. Synthesis and structure-activity relationships of a series of amino acid prodrugs of racemic and chiral 7-(3-amino-1-pyrrolidinyl)quinolones. Highly soluble quinolone prodrugs with in vivo pseudomonas activity” (J Med Chem, 1992).
Values after ≈ are worked out from the molar mass of the structure shown.

How the values were obtained:
[1] = Solubility (in 0.1 N HCl); format: physicochemical; details: read-out: S
Method in brief: (§1)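 Solubility was measured either from HPLC peak areas at equilibrium or by a conventional weight-per-volume method. All solutions were held for 24 h before measurement.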

[2] = Solubility (at pH 4); format: physicochemical; details: buffer; for solubility: read-out: S; method in brief: as §1
[3] = system: Escherichia coli; assay: In vitro antibacterial activity against gram negative Escherichia coli Vogel.; format: functional
[4] = system: Enterococcus faecalis; assay: In vitro antibacterial activity against gram positive Enterococcus faecalis MGH-2.; format: functional
[5] = target: DNA gyrase (Escherichia coli) (UniProt P0AES6+P0AES4); assay: In vitro concentration inhibiting DNA gyrase induced cleavage in Escherichia coli H560.; format: functional
Method in brief: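 DNA gyrase test run as described in earlier work. The value is the drug concentration (µg/mL) needed to cause DNA cleavage.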

[6] = system: Enterobacter cloacae; assay: In vitro antibacterial activity against gram negative Enterobacter cloacae MA 2646.; format: functional
[7] = system: Klebsiella pneumoniae; assay: In vitro antibacterial activity against gram negative Klebsiella pneumoniae. MGH-2; format: functional
[8] = system: Escherichia coli; assay: In vivo potency against acute systemic infection in mouse caused by Escherichia coli Vogel on oral administration by gavage.; format: functional; details: read-out: PD50
Method in brief: (§2)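 Acute systemic mouse infection. A single oral dose was given by gavage at the time of challenge. Potency is reported as the median protective dose (PD50, mg/kg), determined by earlier published methods.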

[9] = system: Escherichia coli; assay: In vivo potency against acute systemic infection in mouse caused by Escherichia coli vogel on subcutaneous injection.; format: functional; details: sc, read-out: PD50
Method in brief: (§3)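 Acute systemic mouse infection. A single subcutaneous dose was injected at the time of challenge. Potency is reported as the median protective dose (PD50, mg/kg), determined by earlier published methods.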

[10] = system: Pseudomonas aeruginosa; assay: In vitro antibacterial activity against gram negative Pseudomonas aeruginosa UI-18.; format: functional
[11] = system: Providencia rettgeri; assay: In vitro antibacterial activity against gram negative Providencia rettgeri M-1771.; format: functional
[12] = system: Staphylococcus aureus; assay: In vitro antibacterial activity against gram positive Staphylococcus aureus H-228.; format: functional
[13] = system: Streptococcus pyogenes; assay: In vitro antibacterial activity against gram positive Streptococcus pyogenes C-203.; format: functional
[14] = system: Staphylococcus aureus; assay: In vitro antibacterial activity against gram positive Staphylococcus aureus UC76.; format: functional
[15] = system: Streptococcus pneumoniae; assay: In vitro antibacterial activity against gram positive Streptococcus pneumoniae SV-1.; format: functional
[16] = Aqueous solubility; format: physicochemical; details: read-out: S; method in brief: as §1
[17] = system: Streptococcus pneumoniae; assay: In vivo potency against acute systemic infection in mouse caused by Streptococcus pneumoniae SV-1 on oral administration by gavage.; format: functional; details: read-out: PD50; method in brief: as §2
[18] = system: Streptococcus pneumoniae; assay: In vivo potency against acute systemic infection in mouse caused by Streptococcus pneumoniae SV-1 on subcutaneous injection.; format: functional; details: sc, read-out: PD50; method in brief: as §3
[19] = system: Mus musculus; assay: In vivo potency against acute systemic infection in mouse caused by Pseudomonas aeruginosa UI-18 on oral administration by gavage.; format: functional; details: read-out: PD50; method in brief: as §2
[20] = system: Mus musculus; assay: In vivo potency against acute systemic infection in mouse caused by Pseudomonas aeruginosa. UI-18. on subcutaneous injection.; format: functional; details: sc, read-out: PD50; method in brief: as §3
[21] = system: Mus musculus; assay: In vivo potency against acute systemic infection in mouse caused by Streptococcus pyogenes C-203 on oral administration by gavage; format: functional; details: read-out: PD50; method in brief: as §2
[22] = system: Mus musculus; assay: In vivo potency against acute systemic infection in mouse caused by Streptococcus pyogenes C-203 on subcutaneous injection; format: functional; details: sc, read-out: PD50; method in brief: as §3
[23] = Solubility (at pH 7.4); format: physicochemical; details: buffer, read-out: S; method in brief: as §1
[24] = system: Klebsiella pneumoniae; assay: In vitro antibacterial activity against gram negative Klebsiella pneumoniae MGH-2.; format: functional

SMILES	solubility [1] [mg/mL]	MIC [3] [mg/L]	MIC [4] [mg/L]	Cleavage [5] [µg/mL]	MIC [6] [mg/L]	ED50 [8] [mg/kg]	ED50 [9] [mg/kg]	MIC [10] [mg/L]	MIC [11] [mg/L]	MIC [12] [mg/L]	MIC [13] [mg/L]	MIC [14] [mg/L]	MIC [15] [mg/L]	solubility ([16]; water (aqueous)) [mg/mL]	ED50 [17] [mg/kg]	ED50 [18] [mg/kg]	ED50 [19] [mg/kg]	ED50 [20] [mg/kg]	ED50 [21] [mg/kg]	ED50 [22] [mg/kg]	further results
NC(=O)CC[C@H](N)C(=O)NC1CCN(c2nc3c(cc2F)c(=O)c(C(=O)O)cn3C2CC2)C1 (stereo not given in full)	1.4 (≈ 3040 µM)	6.3 (≈ 13.7 µM)	6.3 (≈ 13.7 µM)	5	6.3 (≈ 13.7 µM)	4.8	0.4	> 25	25 (≈ 54.3 µM)	3.1 (≈ 6.73 µM)	12.5 (≈ 27.1 µM)	0.8 (≈ 1.74 µM)	12.5 (≈ 27.1 µM)	6.1 (≈ 13200 µM)							solubility [2]: 3.1 mg/mL (≈ 6730 µM); MIC [7]: 12.5 mg/L (≈ 27.1 µM); solubility ([16]; pH 7.4 phosphate buffer): 0.05 mg/mL (≈ 109 µM)
C[C@H](N)C(=O)NC1CCN(c2nc3c(cc2F)c(=O)c(C(=O)O)cn3C2CC2)C1.Cl.O (stereo not given in full)	> 350	0.4	1.6	0.75	0.2	1	0.6	3.1	1.6	3.1	0.4	0.8	0.8	> 300	28	10	7	5	15	7	solubility [2]: > 350 mg/mL; MIC [7]: 0.8 mg/L; solubility ([16]; pH 7.4 phosphate buffer): 0.08 mg/mL
N[C@H]1CCN(c2nc3c(cc2F)c(=O)c(C(=O)O)cn3C2CC2)C1		0.006 (≈ 0.0181 µM)	0.1 (≈ 0.301 µM)	0.25	0.013 (≈ 0.0391 µM)	0.8	0.4	0.1 (≈ 0.301 µM)	0.025 (≈ 0.0752 µM)	0.05 (≈ 0.15 µM)	0.05 (≈ 0.15 µM)	0.013 (≈ 0.0391 µM)	0.05 (≈ 0.15 µM)		19	14	4	2	19	9	MIC [7]: 0.013 mg/L (≈ 0.0391 µM)
C[C@H](N)C(=O)N[C@H]1CCN(c2c(F)c(N)c3c(=O)c(C(=O)O)cn(C4CC4)c3c2F)C1.Cl.O	2.8	0.05	0.2	2.5	0.05	5	2.5	1.6	0.4	0.1	0.05	0.025	0.05	18	17	13	9.6	4	6.3	23	solubility [2]: 58 mg/mL; solubility [23]: 0.04 mg/mL; MIC [24]: 0.2 mg/L
C[C@H](N)C(=O)NC1CCN(c2c(F)cc3c(=O)c(C(=O)O)cn(C4CC4)c3c2F)C1.Cl.O (stereo not given in full)	7.2	0.2	0.4	1	0.2	2	0.3	0.4	0.2	0.2	0.1	0.05	0.1	31	13	9	13	2	12	4	solubility [2]: 25 mg/mL; solubility [23]: 0.09 mg/mL; MIC [24]: 0.2 mg/L
NC1CCN(c2nc3c(cc2F)c(=O)c(C(=O)O)cn3-c2ccc(F)cc2F)C1 (stereo not given) [TOSUFLOXACIN]	0.4 (≈ 989 µM)	0.013 (≈ 0.0322 µM)	0.1 (≈ 0.247 µM)		0.025 (≈ 0.0618 µM)	1	0.3	0.4 (≈ 0.989 µM)	0.1 (≈ 0.247 µM)	0.05 (≈ 0.124 µM)	0.05 (≈ 0.124 µM)	0.025 (≈ 0.0618 µM)	0.025 (≈ 0.0618 µM)	0.65 (≈ 1610 µM)	14	3	6	4	5	3	S [2]: 0.55 mg/mL; solubility [23]: 0.1 mg/mL (≈ 247 µM); MIC [24]: 0.05 mg/L (≈ 0.124 µM)
Nc1c(F)c(N2CCC(N)C2)c(F)c2c1c(=O)c(C(=O)O)cn2C1CC1 (stereo not given)	0.1 (≈ 274 µM)	0.006 (≈ 0.0165 µM)	0.025 (≈ 0.0686 µM)	0.25	0.006 (≈ 0.0165 µM)	2	0.4	0.05 (≈ 0.137 µM)	0.025 (≈ 0.0686 µM)	0.013 (≈ 0.0357 µM)	0.025 (≈ 0.0686 µM)	0.006 (≈ 0.0165 µM)	0.006 (≈ 0.0165 µM)	2.4 (≈ 6590 µM)	20	9	16	4	24	6	solubility [2]: 3.2 mg/mL (≈ 8780 µM); solubility [23]: 0.08 mg/mL (≈ 220 µM); MIC [24]: 0.006 mg/L (≈ 0.0165 µM)
